Published values pooled from the literature.
Organism: Mycobacterium tuberculosis
Effect on: microbial growth

O=[N+]([O-])c1ccc(/C(O)=C/C(=S)S)cc1 has an MIC of 7.8 µg/mL (H37RA).
O=C1NN=C(N=Cc2ccccc2O)C1=NNn1c(-c2ccccc2)nc2ccccc2c1=O gave an MIC of 13.8 µM (resazurin; H37RV).
For CO[C@H]1/C=C/O[C@@]2(C)Oc3c(C)c(O)c4c(O)c(c(/C=N/N5CCN(C)CC5)c(O)c4c3C2=O)NC(=O)/C(C)=C\C=C\[C@H](C)[C@H](O)[C@@H](C)[C@@H](O)[C@@H](C)[C@H](OC(C)=O)[C@@H]1C, the MIC was 0.4 µg/mL (broth dilution).
O=C(NN1C(=O)CSC12CCCC2)c1[nH]c2ccc(Cl)cc2c1-c1ccccc1 has an MIC of 1000 µM (ATCC27294 H37RV).
[O-][n+]1ccccc1SSc1cccc[n+]1[O-] gave an MIC of 0.23 µM (resazurin).
CC1CCC2(CC1)SC(C)C(=O)N2NC(=O)c1[nH]c2ccc(Cl)cc2c1-c1ccccc1 (centres unmarked) has an MIC of 1000 µM (ATCC27294 H37RV).
The MIC of C[C@@H]1CN2c3c(cc4c(N5CC[C@@H](O)C5)noc4c3F)CC3(C(=O)NC(=O)NC3=O)[C@H]2[C@H](C)N1C#N is reported as 7.8 µM (H37RV).
For CO[C@H]1/C=C/O[C@@]2(C)Oc3c(C)c(O)c4c(O)c(c(/C=N/N5CCN(C)CC5)c(O)c4c3C2=O)NC(=O)/C(C)=C\C=C\[C@H](C)[C@H](O)[C@@H](C)[C@@H](O)[C@@H](C)[C@H](OC(C)=O)[C@@H]1C, the MIC was 0.03 µg/mL (ATCC27294 H37RV; 7 days).
The MIC of O=C1C(=NNc2nc(-c3ccccc3)cs2)C(N=Cc2ccc(Cl)cc2)=NN1c1ccccc1 is reported as 25 µg/mL (resazurin; H37RV).
CC1CCC2(CC1)SCC(=O)N2NC(=O)c1[nH]c2ccc(Cl)cc2c1-c1ccccc1 (centres unmarked) has an MIC of 31 µM (ATCC27294 H37RV).
NNC(=O)c1ccncc1 gave an MIC of 0.25 µg/mL (broth dilution; H37RV; 21 days).
CO[C@H]1/C=C/O[C@@]2(C)Oc3c(C)c(O)c4c(O)c(c(/C=N/N5CCN(C)CC5)c(O)c4c3C2=O)NC(=O)/C(C)=C\C=C\[C@H](C)[C@H](O)[C@@H](C)[C@@H](O)[C@@H](C)[C@H](OC(C)=O)[C@@H]1C gave an MIC of 0.016 µM (W4).
The MIC of CC[C@H]1OC(=O)[C@H](C)[C@@H](O[C@H]2C[C@@](C)(OC)[C@@H](O)[C@H](C)O2)[C@H](C)[C@@H](O[C@@H]2O[C@H](C)C[C@H](N(C)C)[C@H]2O)[C@](C)(OC)C[C@@H](C)C(=O)[C@H](C)[C@@H](O)[C@]1(C)O is reported as 8 µg/mL (resazurin; H37RA; 14 days).
O=C1COCCN1c1ccc(CO[C@@H]2COc3nc([N+](=O)[O-])cn3C2)cc1F has an MIC of 0.4 to 0.8 µg/mL (H37RV).
With Cc1c(Cc2ccc(F)cc2F)c(=O)n2c([nH]c3ccccc32)c1C#N the MIC was 1 µg/mL (broth dilution; H37RV).
COc1ccc2cc1Oc1cc(ccc1OC)CCC(N[C@H]1CCCc3ccccc31)CCCC2 (some centres unmarked) has an MIC of greater than 100 µg/mL (broth dilution; H37RV).
CO[C@H]1/C=C/O[C@@]2(C)Oc3c(C)c(O)c4c(O)c(c(/C=N/N5CCN(C)CC5)c(O)c4c3C2=O)NC(=O)/C(C)=C\C=C\[C@H](C)[C@H](O)[C@@H](C)[C@@H](O)[C@@H](C)[C@H](OC(C)=O)[C@@H]1C has an MIC of 0.012 µM (H37RV; 5 days).
With COC(=O)c1cc(-c2cccc(NC(=S)Nc3ccc(C#N)cc3)c2)on1 the MIC was 2 µg/mL (ATCC27294 H37RV; 7 days).
With CCCCCCCCCCC[C@@H](C[C@@H]1OC(=O)[C@H]1CCCCCC)OC(=O)[C@H](CC(C)C)NC=O the MIC was 24 µg/mL (resazurin; H37RA).
With COC(=O)c1cc(-c2cccc(NC(=S)Nc3cccc(Br)c3)c2)on1 the MIC was 8 µg/mL (ATCC27294 H37RV; 7 days).
CCC1CCC2(CC1)SC(C)C(=O)N2NC(=O)c1[nH]c2ccc(Cl)cc2c1-c1ccccc1 (centres unmarked) has an MIC of 1000 µM (ATCC27294 H37RV).
For COC(=O)c1cc(-c2cccc(NC(=O)Nc3ccc(Cl)c(Cl)c3)c2)on1, the MIC was 0.25 µg/mL (ATCC27294 H37RV; 7 days).
With COc1nc2ccc(Br)cc2cc1[C@@H](c1ccccc1)[C@@](O)(CCN(C)C)c1cccc2ccccc12 the MIC was 0.17 µM (resazurin; H37RV; 7 days).
O=C1C(=NNc2nc(-c3ccccc3)cs2)C(N=Cc2ccc(O)c(O)c2)=NN1c1ccccc1 has an MIC of 3.12 µg/mL (resazurin; H37RV).
The MIC of CO[C@H]1/C=C/O[C@@]2(C)Oc3c(C)c(O)c4c(O)c(c(/C=N/N5CCN(C)CC5)c(O)c4c3C2=O)NC(=O)/C(C)=C\C=C\[C@H](C)[C@H](O)[C@@H](C)[C@@H](O)[C@@H](C)[C@H](OC(C)=O)[C@@H]1C is reported as 0.06 µg/mL (resazurin; H37RA; 14 days).
For CC1=NN(CNc2ccc(O)cc2)C(=O)C1=NNn1c(-c2ccccc2)nc2ccccc2c1=O, the MIC was 53.5 µM (resazurin; H37RV).
The MIC of COC(=O)c1cc(-c2cccc(NC(=O)Nc3cc(Cl)ccc3Cl)c2)on1 is reported as 2 µg/mL (ATCC27294 H37RV; 7 days).
With N#Cc1cc(C(F)(F)F)cc2c(=O)nc(N3CCN(CC4CCC4)CC3)sc12 the MIC was greater than 2 µM (resazurin; H37RV).
For Cc1cc(=O)[nH]n1C(=O)c1ccc(-n2c(C)ccc2C)cc1, the MIC was 2 µg/mL (broth dilution; H37RV; 21 days).
With COc1ccc2cc(-c3nc(C(C)(C)C)[nH]c3-c3ccnc(N)c3)ccc2c1 the MIC was 5.4 µM (ATCC27294 H37RV).
With COC1C(O)C(n2ccc(=O)[nH]c2=O)OC1C(OC1OC(C(=O)NC2CCCCNC2=O)=CC(O)C1O)C(N)=O (centres unmarked) the MIC was 12.5 µg/mL (resazurin; H37RV).
CC(C)[C@H]1CO[C@]23CCN(Cc4ccc(C(F)(F)F)cc4)C[C@H]2CCC(=O)N13 gave an MIC of 0.13 µM (resazurin; H37RV; 7 days).
With CO[C@H]1/C=C/O[C@@]2(C)Oc3c(C)c(O)c4c(O)c(c(/C=N/N5CCN(C)CC5)c(O)c4c3C2=O)NC(=O)/C(C)=C\C=C\[C@H](C)[C@H](O)[C@@H](C)[C@@H](O)[C@@H](C)[C@H](OC(C)=O)[C@@H]1C the MIC was 0.009 µM (H37RV).
The MIC of C=C[C@@H](O)C#CC#C[C@@H](O)/C=C\CCCCCCC is reported as 6 µg/mL (resazurin; ATCC35801 ERDMAN; 7 days).
CO[C@@H]1[C@@H](OC(N)=O)[C@@H](O)[C@H](Oc2ccc3c(O)c(NC(=O)c4ccc(O)c(CC=C(C)C)c4)c(=O)oc3c2C)OC1(C)C has an MIC of 8 µg/mL (resazurin; H37RA; 14 days).
O=C1C(=NNc2nc(-c3ccccc3)cs2)C(N=Cc2ccc(O)cc2O)=NN1c1ccccc1 gave an MIC of 6.25 µg/mL (resazurin; H37RV).
COC(=O)c1cc(-c2cccc(NC(=O)Nc3ccccc3F)c2)on1 gave an MIC of 2 µg/mL (ATCC27294 H37RV; 7 days).
With Cc1cn2c(C(=O)NCc3ccc(S(F)(F)(F)(F)F)cc3)c(C)nc2s1 the MIC was 0.4 µM (H37RV; 5 days).
The MIC of O=C(CNS(=O)(=O)c1ccccc1[N+](=O)[O-])N1CCN(C(c2ccc(F)cc2)c2ccc(F)cc2)CC1 is reported as greater than 25 µg/mL (ATCC27294 H37RV).
For O=C1C(=NNc2nc(-c3ccccc3)cs2)C(N=Cc2cccc(Cl)c2)=NN1c1ccccc1, the MIC was 12.9 µM (resazurin; H37RV; 5 days).
O=C(c1cc2c(F)cc(F)cc2[nH]1)N1CCN(C(=O)C23CC4CC(CC(C4)C2)C3)CC1 has an MIC of greater than 75 µM (resazurin; H37RV).
Cc1ccc(-c2nc3ccc(C)cn3c2CC(=O)N(C)C)cc1 gave an MIC of 10 to 11 µM (H37RV; 5 days).
The MIC of COC(=O)c1cc(-c2cccc(NC(=O)Nc3ccc(Cl)c(C(F)(F)F)c3)c2)on1 is reported as greater than 64 µg/mL (ATCC27294 H37RV; 7 days).
Cc1c(Cc2ccc(F)cc2)c(=O)n2c([nH]c3ccccc32)c1C#N gave an MIC of 2 µg/mL (broth dilution; H37RV).
The MIC of COC(=O)c1cc(-c2cccc(NC(=S)Nc3cccc(Cl)c3)c2)on1 is reported as 4 µg/mL (ATCC27294 H37RV; 7 days).
The MIC of CC(C)CC=CC=CC(=O)NC(CC(N)=O)C(=O)NC1C(=O)NC(c2ccc(O)cc2)C(=O)NC(CCCN)C(=O)NC(C(C)O)C(=O)NC(c2ccc(O)cc2)C(=O)NC(c2ccc(O)cc2)C(=O)NC(C(C)O)C(=O)NC(Cc2ccccc2)C(=O)NC(CCCN)C(=O)NC(c2ccc(OC3OC(CO)C(O)C(O)C3OC3OC(CO)C(O)C(O)C3O)cc2)C(=O)NC(C(C)O)C(=O)NC(c2ccc(O)cc2)C(=O)NCC(=O)NC(CC(C)C)C(=O)NC(C)C(=O)NC(c2ccc(O)c(Cl)c2)C(=O)OC1C(N)=O (centres unmarked) is reported as 6.25 to 12.5 µg/mL (H37RV; 14 days).
Nc1ccc(C(=O)O)c(O)c1 has an MIC of 0.125 µg/mL (broth dilution; H37RV).
CC(C)[C@H]1CO[C@]23CCN(Cc4ccc(OC(F)(F)F)cc4)C[C@H]2CCC(=O)N13 gave an MIC of 0.17 µM (resazurin; H37RV; 7 days).
With Cc1ccc(C)n1-c1ccc(-c2nnc(-c3ccc(O)cc3)[nH]2)cc1 the MIC was 16 µg/mL (broth dilution; H37RV; 21 days).
O=C(C1CCCN(S(=O)(=O)c2ccc([N+](=O)[O-])cc2)C1)N1CCN(C(c2ccc(F)cc2)c2ccc(F)cc2)CC1 (centres unmarked) has an MIC of greater than 25 µg/mL (ATCC27294 H37RV).
